From ChEMBL document CHEMBL3259541, “Synthesis and biological evaluation of antimetastatic agents predicated upon dihydromotuporamine C and its carbocyclic derivatives” (J Med Chem, 2014)

How the values were obtained:
[1] = test system: L3.6pl; assay: Effect on intracellular ceramide population in human L3.6PL cells assessed as sphingomyelin N16:0 level measured as contribution to total ceramide population at 0.6 uM after 48 hrs incubation by mass spectrometry analysis (reference value: 37.3%); assay type: functional
[2] = test system: L3.6pl; assay: Effect on intracellular ceramide population in human L3.6PL cells assessed as sphingomyelin N22:1 level measured as contribution to total ceramide population at 0.6 uM after 48 hrs incubation by mass spectrometry analysis (reference value: 6.5%); assay type: functional
[3] = test system: L3.6pl; assay: Effect on intracellular ceramide population in human L3.6PL cells assessed as sphingomyelin N20:0 level measured as contribution to total ceramide population at 0.6 uM after 48 hrs incubation by mass spectrometry analysis (reference value: 1.1%); assay type: functional
[4] = test system: L3.6pl; assay: Effect on intracellular ceramide population in human L3.6PL cells assessed as sphingomyelin N14:0 level measured per mg of protein at 0.6 uM after 48 hrs incubation by mass spectrometry analysis (reference value: 0.12 +/- 0.03 nmol); assay type: functional
[5] = test system: L3.6pl; assay: Effect on intracellular ceramide population in human L3.6PL cells assessed as sphingomyelin N15:0 level measured per mg of protein at 0.6 uM after 48 hrs incubation by mass spectrometry analysis (reference value: 0.09 +/- 0.02 nmol); assay type: functional
[6] = test system: L3.6pl; assay: Effect on intracellular ceramide population in human L3.6PL cells assessed as sphingomyelin N16:1 level measured per mg of protein at 0.6 uM after 48 hrs incubation by mass spectrometry analysis (reference value: 0.24 +/- 0.04 nmol); assay type: functional
[7] = test system: L3.6pl; assay: Effect on intracellular ceramide population in human L3.6PL cells assessed as sphingomyelin N16:0 level measured per mg of protein at 0.6 uM after 48 hrs incubation by mass spectrometry analysis (reference value: 3.21 +/- 0.90 nmol); assay type: functional
[8] = test system: L3.6pl; assay: Effect on intracellular ceramide population in human L3.6PL cells assessed as sphingomyelin N17:0 level measured per mg of protein at 0.6 uM after 48 hrs incubation by mass spectrometry analysis (reference value: 0.09 +/- 0.03 nmol); assay type: functional
[9] = test system: L3.6pl; assay: Effect on intracellular ceramide population in human L3.6PL cells assessed as sphingomyelin N18:1 level measured per mg of protein at 0.6 uM after 48 hrs incubation by mass spectrometry analysis (reference value: 0.08 +/- 0.02 nmol); assay type: functional
[10] = test system: L3.6pl; assay: Effect on intracellular ceramide population in human L3.6PL cells assessed as sphingomyelin N18:0 level measured per mg of protein at 0.6 uM after 48 hrs incubation by mass spectrometry analysis (reference value: 0.38 +/- 0.11 nmol); assay type: functional
[11] = test system: L3.6pl; assay: Effect on intracellular ceramide population in human L3.6PL cells assessed as sphingomyelin N20:1 level measured per mg of protein at 0.6 uM after 48 hrs incubation by mass spectrometry analysis (reference value: 0.04 +/- 0.01 nmol); assay type: functional
[12] = test system: L3.6pl; assay: Effect on intracellular ceramide population in human L3.6PL cells assessed as sphingomyelin N20:0 level measured per mg of protein at 0.6 uM after 48 hrs incubation by mass spectrometry analysis (reference value: 0.09 +/- 0.03 nmol); assay type: functional
[13] = test system: L3.6pl; assay: Effect on intracellular ceramide population in human L3.6PL cells assessed as sphingomyelin N21:0 level measured per mg of protein at 0.6 uM after 48 hrs incubation by mass spectrometry analysis (reference value: 0.03 +/- 0.01 nmol); assay type: functional
[14] = test system: L3.6pl; assay: Effect on intracellular ceramide population in human L3.6PL cells assessed as sphingomyelin N22:2 level measured per mg of protein at 0.6 uM after 48 hrs incubation by mass spectrometry analysis (reference value: 0.02 +/- 0.00 nmol); assay type: functional
[15] = test system: L3.6pl; assay: Effect on intracellular ceramide population in human L3.6PL cells assessed as sphingomyelin N22:1 level measured per mg of protein at 0.6 uM after 48 hrs incubation by mass spectrometry analysis (reference value: 0.23 +/- 0.07 nmol); assay type: functional
[16] = test system: L3.6pl; assay: Effect on intracellular ceramide population in human L3.6PL cells assessed as sphingomyelin N22:0 level measured per mg of protein at 0.6 uM after 48 hrs incubation by mass spectrometry analysis (reference value: 0.30 +/- 0.10 nmol); assay type: functional
[17] = test system: L3.6pl; assay: Effect on intracellular ceramide population in human L3.6PL cells assessed as sphingomyelin N23:2 level measured per mg of protein at 0.6 uM after 48 hrs incubation by mass spectrometry analysis (reference value: 0.03 +/- 0.02 nmol); assay type: functional
[18] = test system: L3.6pl; assay: Effect on intracellular ceramide population in human L3.6PL cells assessed as sphingomyelin N23:0 level measured per mg of protein at 0.6 uM after 48 hrs incubation by mass spectrometry analysis (reference value: 0.08 +/- 0.04 nmol); assay type: functional
[19] = test system: L3.6pl; assay: Effect on intracellular ceramide population in human L3.6PL cells assessed as sphingomyelin N24:2 level measured per mg of protein at 0.6 uM after 48 hrs incubation by mass spectrometry analysis (reference value: 0.25 +/- 0.09 nmol); assay type: functional
[20] = test system: L3.6pl; assay: Effect on intracellular ceramide population in human L3.6PL cells assessed as sphingomyelin N24:1 level measured per mg of protein at 0.6 uM after 48 hrs incubation by mass spectrometry analysis (reference value: 0.85 +/- 0.38 nmol); assay type: functional
[21] = test system: L3.6pl; assay: Effect on intracellular ceramide population in human L3.6PL cells assessed as sphingomyelin N24:0 level measured per mg of protein at 0.6 uM after 48 hrs incubation by mass spectrometry analysis (reference value: 0.22 +/- 0.06 nmol); assay type: functional
[22] = test system: L3.6pl; assay: Effect on intracellular ceramide population in human L3.6PL cells assessed as sphingomyelin N25:1 level measured per mg of protein at 0.6 uM after 48 hrs incubation by mass spectrometry analysis (reference value: 0.02 +/- 0.02 nmol); assay type: functional
[23] = test system: L3.6pl; assay: Effect on intracellular ceramide population in human L3.6PL cells assessed as sphingomyelin N26:1 level measured per mg of protein at 0.6 uM after 48 hrs incubation by mass spectrometry analysis (reference value: 0.01 +/- 0.00 nmol); assay type: functional
[24] = test system: CHO-MG; assay: Cytotoxicity against polyamine transporter deficient CHO-MG cells assessed as cell growth after 48 hrs incubation by MTS assay in presence of 1 mM aminoguanidine; assay type: ADME, cell-based; settings: Cricetulus griseus
Method in brief: (§1)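 CHO and polyamine-transport-deficient CHO-MG* cells pretreated 24 h with 1 mM aminoguanidine, then exposed to compound for 48 h at 37 °C. Triplicate. IC50 taken as 50% growth inhibition. PTS selectivity expressed as the CHO-MG*/CHO IC50 ratio.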

[25] = test system: CHO; assay: Cytotoxicity against CHO cells assessed as cell growth after 48 hrs incubation by MTS assay in presence of 1 mM aminoguanidine; assay type: cell-based; settings: Cricetulus griseus; method in brief: as §1
[26] = Cytotoxicity against human L3.6PL cells assessed as inhibition of cell growth after 48 hrs incubation by MTS assay in presence of 250 uM aminoguanidine treated 24 hrs prior compound addition; assay type: functional, cell-based; settings: for IC50: Homo sapiens, L3.6pl
Method in brief: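 L3.6pl cells pretreated 24 h with 250 μM aminoguanidine, then incubated with compound for 48 h at 37 °C. Triplicate. IC50 is the concentration giving 50% growth inhibition and IC5 the concentration giving 5% inhibition, both versus untreated control.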

Compound: Cl.NCCCNCCCN1CCCCCCCCCCCCCC1
- Activity [1]: 20.3%
- Activity [2]: 18.6%
- Activity [3]: 0.6%
- Activity [4]: 0.24 nmol
- Activity [5]: 0.15 nmol
- Activity [6]: 0.31 nmol
- Activity [7]: 4.01 nmol
- Activity [8]: 0.14 nmol
- Activity [9]: 0.13 nmol
- Activity [10]: 0.47 nmol
- Activity [11]: 0.04 nmol
- Activity [12]: 0.14 nmol
- Activity [13]: 0.04 nmol
- Activity [14]: 0.02 nmol
- Activity [15]: 0.26 nmol
- Activity [16]: 0.4 nmol
- Activity [17]: 0.02 nmol
- Activity [18]: 0.09 nmol
- Activity [19]: 0.27 nmol
- Activity [20]: 0.99 nmol
- Activity [21]: 0.21 nmol
- Activity [22]: 0.03 nmol
- Activity [23]: 0.01 nmol
- IC50 [24]: 2.96 µM
- IC50 [25]: 2.9 µM
- IC5 [26]: 0.6 µM
- IC50 [26]: 0.99 µM

Compound: Cl.NCCCNCCCNCC1CCCCCCCCCCCCCC1
- Activity [1]: 38.4%
- Activity [2]: 4.6%
- Activity [3]: 1.5%
- Activity [4]: 0.2 nmol
- Activity [5]: 0.17 nmol
- Activity [6]: 0.34 nmol
- Activity [7]: 4.36 nmol
- Activity [8]: 0.16 nmol
- Activity [9]: 0.14 nmol
- Activity [10]: 0.54 nmol
- Activity [11]: 0.05 nmol
- Activity [12]: 0.15 nmol
- Activity [13]: 0.04 nmol
- Activity [14]: 0.03 nmol
- Activity [15]: 0.3 nmol
- Activity [16]: 0.46 nmol
- Activity [17]: 0.02 nmol
- Activity [18]: 0.1 nmol
- Activity [19]: 0.31 nmol
- Activity [20]: 1.1 nmol
- Activity [21]: 0.25 nmol
- Activity [22]: 0.03 nmol
- Activity [23]: 0.01 nmol
- IC50 [24]: 87.3 µM
- IC50 [25]: 82.9 µM
- IC5 [26]: 80 µM
- IC50 [26]: 89.4 µM
